Consider five molecules from ChEMBL document CHEMBL1140842 (J Med Chem, 2008).

Data set [1] can be described thus: Cytotoxicity against CHOK1 cells after 72 hrs by MTT assay. Format: cell-based. To be noted: Cricetulus griseus, CHO-K1, 72 h. (Formazan colour is commonly taken as a measure of viable cells.)
Data set [2] deals with HUVEC. As to the kind of experiment: Cytotoxicity against HUVEC cells after 72 hrs by MTT assay. Format: cell-based. The settings on record: Homo sapiens.
The nature of data set [3]: Solubility in PBS buffer. In kind it is physicochemical.
Data set [4] concerns NCI-H838. Nature of the data set: Cytotoxicity against human NCI-H838 cells after 72 hrs by MTT assay. Format: functional, cell-based. To be noted: NCI-H838, 72 h. The gist of the method: (§1)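 2 × 10⁴ cells/well seeded 12 h before dosing; serial dilutions added at final 0.5 nM to […] for 72 h. Medium then replaced, MTT (5 mg/mL stock, 10 µL) added for 4 h at 37 °C, formazan dissolved in DMSO, absorbance read at 570 nm. Viability plotted against untreated control; IC50 = 50% growth inhibition. Means of at least three independent experiments.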

Data set [5] deals with A498. As to the kind of experiment: Cytotoxicity against human A498 cells after 72 hrs by MTT assay. In kind it is functional, cell-based. The settings on record: A498, 72 h.
The nature of data set [6]: Cytotoxicity against human NPC-TW01 cells after 72 hrs by MTT assay. Format: functional, cell-based. To be noted: NPC-TW01, 72 h. The gist of the method: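 2 × 10⁴ cells/well seeded 12 h before dosing; serial dilutions added at final 0.5 nM to […] for 72 h. Medium then replaced, MTT (5 mg/mL stock, 10 µL) added for 4 h at 37 °C, formazan dissolved in DMSO, absorbance read at 570 nm. Means of at least three independent experiments.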

The subject of data set [7] is HUVEC. Nature of the data set: Selectivity index, ratio of IC50 for HUVEC cells to IC50 for human NPC-TW01 cells. In kind it is functional. The method, boiled down: (§2)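 Selectivity index taken as the ratio between IC50 in the normal line (HUV-EC-C or CHO-K1) and IC50 in NPC-TW01. Each IC50 came from a 72 h MTT assay, with final concentrations of 0.5 nM to […].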

Data set [8] is described as follows: Cytotoxicity against human MES-SA cells after 72 hrs by MTT assay. Format: functional, cell-based. The method, boiled down: as §1
The subject of data set [9] is MKN-45. As to the kind of experiment: Cytotoxicity against human MKN45 cells after 72 hrs by MTT assay. In kind it is functional, cell-based. To be noted: MKN-45, 72 h.
The test system of data set [10] is HCT-116. As to the kind of experiment: Cytotoxicity against human HCT116 cells after 72 hrs by MTT assay. Format: functional, cell-based. The settings on record: HCT-116, 72 h. The method, boiled down:
as §1

Data set [11] can be described thus: Cytotoxicity against human Hep3B cells after 72 hrs by MTT assay. In kind it is functional, cell-based, Hep 3B2.
Data set [12] deals with CHO-K1. As to the kind of experiment: Selectivity index, ratio of IC50 for CHOK1 cells to IC50 for human NPC-TW01 cells. Format: functional. The gist of the method:
as §2

Data set [13] deals with NPC-TW01. As to the kind of experiment: Induction of apoptosis in human NPC-TW01 cells assessed as chromosomal condensation by fluorescence microscopy. In kind it is functional, cell-based. The method, boiled down: (§3)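 NPC-TW01 cells grown on coverslips and exposed to compound at 1 µM for 24 h, washed in PBS, then fixed in 4% paraformaldehyde. For tubulin, cells were permeabilized (0.1% Triton X-100), blocked (0.1% BSA), and incubated 45 min at room temperature with anti-β-tubulin (1:200), followed by PE-goat anti-mouse IgG (1:100). For chromosomes, cells were stained with Hoechst 33258. Imaged by laser-scanning confocal microscopy.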

For data set [14], the system named is NPC-TW01. As to the kind of experiment: Induction of morphological changes in human NPC-TW01 cells assessed as microtubule aggregation around nuclei at 1 uM by confocal microscopy. Format: functional, cell-based. The gist of the method:
as §3

In brackets after ≈: the same amount, converted by molar mass. Activity calls are given as the source filed them. No cut-off for these calls is given here. A value given as a limit tells only on which side of the number the result lay.

Regarding `CO[C@@H]1O[C@H](CO)[C@@H](O)[C@H](O)[C@H]1OCCCC(=O)O[C@@H](C(=O)O[C@H]1C[C@@]2(O)[C@@H](OC(=O)c3ccccc3)[C@@H]3[C@]4(OC(C)=O)CO[C@@H]4C[C@H](O)[C@@]3(C)C(=O)[C@H](OC(C)=O)C(=C1C)C2(C)C)[C@@H](NC(=O)c1ccccc1)c1ccccc1`, the IC50 (as a rule, the concentration at which inhibition is half-maximal) was more than 100000 nM in [1]; more than 100000 nM in [2]; 374 nM in data set [4]; more than 100000 nM in data set [5]; 78 nM in data set [6]; 174 nM in data set [8]. The 50% inhibitory concentration (IC50) in data set [9] was more than 100000 nM; in data set [10], 480 nM; in data set [11], more than 100000 nM. In data set [3], the concentration in solution (solubility) was 80 µg/mL (≈ 71.7 µM). In addition, the Selectivity Index in [7] and in data set [12] was more than 780 each time.
Consider `CO[C@@H]1O[C@H](CO)[C@@H](O)[C@H](O)[C@H]1OC(=O)CCC(=O)O[C@@H](C(=O)O[C@H]1C[C@@]2(O)[C@@H](OC(=O)c3ccccc3)[C@@H]3[C@]4(OC(C)=O)CO[C@@H]4C[C@H](O)[C@@]3(C)C(=O)[C@H](OC(C)=O)C(=C1C)C2(C)C)[C@@H](NC(=O)c1ccccc1)c1ccccc1`, for which the IC50 in [1] is more than 100000 nM; in data set [2], more than 100000 nM; in [4], 82 nM; in data set [5], more than 100000 nM; in data set [6], 25 nM; in [8] it was 82 nM. Also, the half-maximal inhibitory concentration (IC50) in data set [9] was more than 100000 nM; in data set [10] it was 100 nM; in data set [11], 100000 nM. Moreover, the concentration in solution in data set [3] (solubility) was 53 µg/mL (≈ 46.9 µM). Besides, the Selectivity Index in data set [7] and in data set [12] was more than 250 each time. Moreover, the result in [13] and in data set [14] was Active.
As to `CO[C@@H]1O[C@H](C(=O)O)[C@@H](O)[C@H](O)[C@H]1OC(=O)CCC(=O)O[C@@H](C(=O)O[C@H]1C[C@@]2(O)[C@@H](OC(=O)c3ccccc3)[C@@H]3[C@]4(OC(C)=O)CO[C@@H]4C[C@H](O)[C@@]3(C)C(=O)[C@H](OC(C)=O)C(=C1C)C2(C)C)[C@@H](NC(=O)c1ccccc1)c1ccccc1`, the IC50 is more than 100000 nM in data set [1]; more than 100000 nM in data set [2]; 267 nM in [4]; more than 100000 nM in [5]; 67 nM in data set [6]; 95 nM in data set [8]. The results for the IC50 in [9], in data set [10] and in [11] were more than 100000 nM, 452 nM and more than 100000 nM, respectively. Also, the concentration in solution in [3] (solubility) was 104 µg/mL (≈ 90.9 µM). Moreover, the Selectivity Index in data set [7] and in [12] was more than 670 in each case.
Regarding `CC(=O)O[C@H]1C(=O)[C@@]2(C)[C@H]([C@H](OC(=O)c3ccccc3)[C@]3(O)C[C@H](OC(=O)[C@H](O)[C@@H](NC(=O)c4ccccc4)c4ccccc4)C(C)=C1C3(C)C)[C@]1(OC(C)=O)CO[C@@H]1C[C@@H]2O` [PACLITAXEL], the IC50 in [1] came to 16000 nM; in data set [2], 5140 nM; in data set [4] it was 26 nM; in data set [5] it was 8810 nM; in data set [8], 8 nM; in [9], 89100 nM. Moreover, the IC50 in data set [10] came out at 61 nM; in data set [11] it was 7260 nM. For the same molecule, the solubility (in general, the concentration that dissolves in the medium under given conditions) in data set [3] was less than 0.4 µg/mL.
Turning to `CO[C@@H]1O[C@H](C(=O)O)[C@@H](O)[C@H](O)[C@H]1OCCCC(=O)O[C@@H](C(=O)O[C@H]1C[C@@]2(O)[C@@H](OC(=O)c3ccccc3)[C@@H]3[C@]4(OC(C)=O)CO[C@@H]4C[C@H](O)[C@@]3(C)C(=O)[C@H](OC(C)=O)C(=C1C)C2(C)C)[C@@H](NC(=O)c1ccccc1)c1ccccc1`, the IC50 was 24000 nM in data set [1]; 44000 nM in [2]; 181 nM in data set [4]; more than 100000 nM in data set [5]; 67 nM in data set [6]; 201 nM in data set [8]. The concentration for half-maximal inhibition (IC50) was more than 100000 nM in data set [9], 469 nM in [10] and more than 100000 nM in data set [11]. Also, in data set [3], the concentration in solution (solubility) was 137 µg/mL (≈ 121 µM). Moreover, the Selectivity Index in [7] was 1520; in data set [12], 2790.
